According to ChEMBL document CHEMBL1158813, “Diastereomeric quinolinone alkaloids from the marine-derived fungus Penicillium janczewskii” (2005):

Assays:
Type in all cases: functional
Settings in all cases: read-out: Activity
[1] = tested on: CAKI-1; test: Cytotoxicity against human Caki1 cells assessed as cell viability at 10 ug/mL by SRB assay
In short: (§1)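 SRB assay. Cells were plated at 5000–10 000 cells/well, depending on doubling time, and grown 24 h before compound addition. Compounds were dissolved in MeOH or DMSO and tested at 1 µg per 100 µL well (10 µg/mL) in complete medium for 48 h. Cells were fixed with cold TCA for 30 min on ice, at 10% final for adherent cells and 16% for suspension cells. Plates were stained with 0.4% SRB in 1% acetic acid for 10 min at room temperature, dye was solubilized in 10 mM Tris/KOH pH 10.5, and A550 was read.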

[2] = tested on: K562; test: Cytotoxicity against human K562 cells assessed as cell viability at 10 ug/mL by SRB assay; in short: as §1
[3] = tested on: MDA-MB-231; test: Cytotoxicity against human MDA-MB-231 cells assessed as cell viability at 10 ug/mL by SRB assay; in short: as §1
[4] = tested on: DU-145; test: Cytotoxicity against human DU145 cells assessed as cell viability at 10 ug/mL by SRB assay; in short: as §1
[5] = tested on: SK-MEL-2; test: Cytotoxicity against human SK-MEL-2 cells assessed as cell viability at 10 ug/mL by SRB assay; in short: as §1
[6] = tested on: A549; test: Cytotoxicity against human A549 cells assessed as cell viability at 10 ug/mL by SRB assay; in short: as §1
[7] = tested on: SK-OV-3; test: Cytotoxicity against human SKOV3 cells assessed as cell viability at 10 ug/mL by SRB assay; in short: as §1
[8] = tested on: HT-29; test: Cytotoxicity against human HT-29 cells assessed as cell viability at 10 ug/mL by SRB assay; in short: as §1

SMILES	viability at 10 µg/mL [1] [%]	viability at 10 µg/mL [2] [%]	viability at 10 µg/mL [3] [%]	viability at 10 µg/mL [4] [%]	viability at 10 µg/mL [5] [%]	viability at 10 µg/mL [6] [%]	viability at 10 µg/mL [7] [%]	viability at 10 µg/mL [8] [%]
COc1ccc([C@@]2(O)c3ccccc3NC(=O)[C@@H]2O)cc1	65.1	36.6	31.8	48.4	39	56.8	8.1	32.8
COc1ccc([C@@]2(O)c3ccccc3NC(=O)[C@H]2O)cc1	80.3	52.4	52.9	50.6	55.2	56.3	44.6	58.8
COc1ccc([C@@]2(O)c3c(ccc(CC=C(C)C)c3O)NC(=O)[C@@H]2OC)cc1 [PENIPREQUINOLONE]	–	–	8.4	30.8	–	–	20.2	4
